In ChEMBL document CHEMBL4477187, “Macrolides from a Marine-Derived Fungus, Penicillium meleagrinum var. viridiflavum, Showing Synergistic Effects with Fluconazole against Azole-Resistant Candida albicans” (2016):
≈ marks a conversion by molar mass, not a printed value.

Legend:
Format in all cases: functional
Candida albicans [1] = assay: Antifungal activity against fluconazole/itraconazole/voriconazole-resistant Candida albicans clinical isolate J2-36 incubated for 48 hrs in presence of fluconazole by checkerboard microdilution assay; conditions: isolate J2-36, 48 h
Outline: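 Test compound combined with fluconazole against the clinical isolate, 48 h at 37 °C. Combination MIC taken as lowest concentration giving ≥90% growth reduction versus drug-free control.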

Candida albicans [2] = assay: Antifungal activity against fluconazole/itraconazole/voriconazole-resistant Candida albicans clinical isolate J2-36 incubated for 48 hrs by microdilution assay; conditions: isolate J2-36, 48 h
Outline: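 Clinical isolate grown 48 h at 37 °C with test compound alone, tested up to […] μg/mL. MIC read as lowest concentration giving ≥90% growth reduction versus drug-free control.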

Candida albicans [3] = assay: Antifungal activity against fluconazole/itraconazole/voriconazole-resistant Candida albicans clinical isolate J2-36 assessed as fractional inhibitory concentration in presence of fluconazole incubated for 48 hrs by checkerboard microdilution assay
Outline: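 FICA per test compound = MIC in combination with fluconazole / MIC alone. Clinical isolate incubated 48 h at 37 °C. Each MIC = lowest concentration giving ≥90% growth reduction versus drug-free control.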

Compound: CCCCC[C@@H]1CC[C@H](C)CCCCC(=O)N(C)[C@@H](Cc2ccc(OCCO)cc2)C(=O)O1
- MIC (Candida albicans [1]): 0.0016 µg/mL
- MIC (Candida albicans [2]): 2 µg/mL (≈ 4.33 µM)
- Ratio (Candida albicans [3]): 0.00078

Compound: CCC[C@H](O)C[C@@H]1CC[C@H](C)CCCCC(=O)N(C)[C@@H](Cc2ccc(OCC(O)C(C)(C)O)cc2)C(=O)O1 (some centres not stated)
- MIC (Candida albicans [1]): 0.5 µg/mL
- MIC (Candida albicans [2]): > 32 µg/mL
- Ratio (Candida albicans [3]): <0.016

Compound: CCCCCCC[C@@H]1CC[C@H](C)CCCCC(=O)N(C)[C@@H](Cc2ccc(OCCO)cc2)C(=O)O1
- MIC (Candida albicans [1]): 0.5 µg/mL
- MIC (Candida albicans [2]): > 32 µg/mL
- Ratio (Candida albicans [3]): <0.016

Compound: CCC[C@@H]1CC[C@H](C)CCCCC(=O)N(C)[C@@H](Cc2ccc(OCCO)cc2)C(=O)O1
- MIC (Candida albicans [1]): 0.125 µg/mL
- MIC (Candida albicans [2]): 16 µg/mL (≈ 36.9 µM)
- Ratio (Candida albicans [3]): 0.0078

Compound: C[C@@H]1CCCCC(=O)N(C)[C@@H](Cc2ccc(OCCO)cc2)C(=O)O[C@H](C[C@H](C)O)CC1
- MIC (Candida albicans [1]): 0.031 µg/mL
- MIC (Candida albicans [2]): 8 µg/mL (≈ 17.8 µM)
- Ratio (Candida albicans [3]): 0.0039

Compound: CCC[C@H](O)C[C@@H]1CC[C@H](C)CCCCC(=O)N(C)[C@@H](Cc2ccc(OCCO)cc2)C(=O)O1
- MIC (Candida albicans [1]): 0.0078 µg/mL
- MIC (Candida albicans [2]): 1 µg/mL (≈ 2.09 µM)
- Ratio (Candida albicans [3]): 0.0078

Compound: CCCCC[C@@H]1CC[C@H](C)CCCCC(=O)N(C)[C@@H](Cc2ccc(OCC=C(C)C)cc2)C(=O)O1
- MIC (Candida albicans [1]): 1 µg/mL
- MIC (Candida albicans [2]): > 32 µg/mL
- Ratio (Candida albicans [3]): <0.031

Compound: OC(Cn1cncn1)(Cn1cncn1)c1ccc(F)cc1F [FLUCONAZOLE]
- MIC (Candida albicans [2]): > 64 µg/mL
